Measurements from ChEMBL document CHEMBL1811802, “Synthesis and significant cytostatic activity of 7-hetaryl-7-deazaadenosines” (J Med Chem, 2011).
Values belong to the compound of their own block, whether it stands above or below them.

Key:
[1] = Inhibition of RNA polymerase 2 in human HeLaScribe nuclear extracts after 1 hr; details: read-out: IC50
Method in brief: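 HeLaScribe nuclear extract transcription with CMV(+) template DNA, 3 mM MgCl2, 400 μM CTP/GTP/UTP, 25 μM [33P]ATP. Inhibitor preincubated 5 min at 30 °C, then 1 h at 30 °C. Products run on 6% urea–polyacrylamide gel; full-length transcript quantified; IC50 is 50% product decrease.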

Adenosine kinase = Adenosine kinase (Homo sapiens, UniProt P55263); assay: Inhibition of human ADK using [3H]-adenosine by scintillation counting
[2] = Cytotoxicity against human MES-SA cells after 3 days by MTT assay; assay type: functional, cell-based; details: 72 h
[3] = Cytotoxicity against mouse P388D1 cells after 3 days by MTT assay; assay type: functional, cell-based; details: P388D1, 72 h
[4] = Cytotoxicity against human NCI-H146 cells after 3 days by MTT assay; assay type: functional, cell-based; details: NCI-H146, 72 h
SK-MEL-2 = assay: Cytotoxicity against human SK-MEL-2 cells after 3 days by MTT assay; assay type: functional, cell-based; details: SK-MEL-2, 72 h
EL4 = assay: Cytotoxicity against mouse EL4 cells after 3 days by MTT assay; assay type: functional, cell-based; details: EL4, 72 h
LNCaP = assay: Cytotoxicity against human LNCAP cells after 3 days by MTT assay; assay type: functional, cell-based; details: 72 h
HL-60 = assay: Cytotoxicity against human HL60 cells after 3 days by XTT assay; assay type: functional, cell-based; details: HL-60, 72 h
Method in brief: (§1)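 Suspension-grown cell lines, 3-day compound incubation; viability read by XTT metabolic assay; IC50 averaged from four independent experiments.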

MCF7 = assay: Cytotoxicity against human MCF7 cells after 3 days by MTT assay; assay type: functional, cell-based; details: MCF7, 72 h
A549 = assay: Cytostatic activity against human A549 cells after 5 days by SRB assay; assay type: functional; details: A549, 120 h
Method in brief: (§2)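 Cells seeded per line density, overnight at 37 °C; day-zero plate TCA-fixed. 5-fold serial dilutions added, 5-day incubation; TCA fixation, 0.057% SRB in 1% acetic acid 30 min, dye dissolved in 10 mM Tris pH 10.5, A500. Growth relative to day-zero and untreated; GIC50 from sigmoidal dose–response fit; mean of two independent experiments.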

K562 [5] = assay: Cytotoxicity against human K562 cells after 3 days by MTT assay; assay type: functional, cell-based; details: K562, 72 h
BT-549 [6] = assay: Cytostatic activity against human BT549 cells after 5 days by SRB assay; assay type: functional; details: BT-549, 120 h; method in brief: as §2
PC-3 [7] = assay: Cytotoxicity against human PC3 cells after 3 days by MTT assay; assay type: functional, cell-based; details: PC-3, 72 h
SK-OV-3 = assay: Cytotoxicity against human SKOV3 cells after 3 days by MTT assay; assay type: functional, cell-based; details: SK-OV-3, 72 h
K562 [8] = assay: Cytotoxicity against human paclitaxel resistant K562 cells after 3 days by MTT assay; assay type: functional, cell-based; details: K562, 72 h
HeLa = assay: Cytotoxicity against human HeLa cells after 3 days by MTT assay; assay type: functional, cell-based; details: 72 h
HT-29 = assay: Cytotoxicity against human HT-29 cells after 3 days by MTT assay; assay type: functional, cell-based; details: HT-29, 72 h
NCI-H23 = assay: Cytostatic activity against human NCI-H23 cells after 5 days by SRB assay; assay type: functional; details: NCI-H23, 120 h; method in brief: as §2
MDA-MB-231 = assay: Cytotoxicity against human MDA-MB-231 cells after 3 days by MTT assay; assay type: functional, cell-based; details: MDA-MB-231, 72 h
[9] = Cytotoxicity against human HeLaS3 cells after 3 days by XTT assay; assay type: functional, cell-based; details: HeLa S3, 72 h; method in brief: as §1
BT-549 [10] = assay: Cytotoxicity against human BT549 cells after 3 days by MTT assay; assay type: functional, cell-based; details: BT-549, 72 h
CCRF-CEM = assay: Cytotoxicity against human CCRF-CEM cells after 3 days by XTT assay; assay type: functional, cell-based; details: 72 h; method in brief: as §1
PC-3 [11] = assay: Cytostatic activity against human PC3 cells after 5 days by SRB assay; assay type: functional; details: PC-3, 120 h; method in brief: as §2
HCT-116 [12] = assay: Cytostatic activity against human HCT116 cells after 5 days by SRB assay; assay type: functional; details: HCT-116, 120 h; method in brief: as §2
[13] = Cytotoxicity against human CEM-DNR-bulk cells after 3 days by MTT assay; assay type: functional, cell-based; details: 72 h
L1210 = assay: Cytotoxicity against mouse L1210 cells after 3 days by MTT assay; assay type: functional, cell-based; details: L1210, 72 h
[14] = Cytotoxicity against human U87MG cells after 3 days by MTT assay; assay type: functional, cell-based, U-87MG ATCC; details: U-87 MG, 72 h
MAT-Ly-Lu = assay: Cytotoxicity against rat MAT-LyLu cells after 3 days by MTT assay; assay type: functional, cell-based; details: 72 h
CT26 = assay: Cytotoxicity against mouse CT26 cells after 3 days by MTT assay; assay type: functional, cell-based; details: CT26, 72 h
[15] = Cytostatic activity against human Hs578 cells after 5 days by SRB assay; assay type: functional; details: Hs578, 120 h; method in brief: as §2
HCT-116 [16] = assay: Cytotoxicity against human HCT116 cells after 3 days by MTT assay; assay type: functional, cell-based; details: HCT-116, 72 h
MT4 = assay: Cytostatic activity against human MT4 cells after 5 days by SRB assay; assay type: functional; details: MT4, 120 h
BV-173 = assay: Cytotoxicity against human BV173 cells after 3 days by MTT assay; assay type: functional, cell-based; details: BV-173, 72 h
BJ = assay: Cytotoxicity against human BJ cells after 3 days by MTT assay; assay type: cell-based; details: 72 h
HPAC = assay: Cytotoxicity against human HPAC cells after 3 days by MTT assay; assay type: functional, cell-based; details: 72 h
C6 = assay: Cytotoxicity against rat C6 cells after 3 days by MTT assay; assay type: functional, cell-based; details: C6, 72 h
SK-N-AS = assay: Cytotoxicity against human SK-N-AS cells after 3 days by MTT assay; assay type: functional, cell-based; details: 72 h
DU-145 [17] = assay: Metabolic stability in human DU145 cells assessed as sodium ((2R,3S,4R,5R)-5-(4-amino-7H-pyrrolo[2,3-d]pyrimidin-7-yl)-3,4-dihydroxytetrahydrofuran-2-yl)methyl hydrogentriphosphate-NTP formation per million of cells at 10 uM after 24 hrs by LC/MS/MS analysis; assay type: ADME, cell-based; details: du-145, 24 h
Method in brief: (§3)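 Du145 seeded at 60% confluence in MEM/10% FBS; next day exposed to 10 μM compound for 6 or 24 h. Cells trypsinized, extracted in 70% MeOH, dried, resuspended in 1 mM ammonium phosphate pH 8.5. Nucleoside, NMP and NTP quantified by ion-pairing (dimethylhexylamine) LC/MS/MS against untreated-cell-extract standard curves; pmol per million cells.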

DU-145 [18] = assay: Cytostatic activity against human DU145 cells after 5 days by SRB assay; assay type: functional; details: DU-145, 120 h; method in brief: as §2
HCT-15 = assay: Cytostatic activity against human HCT15 cells after 5 days by SRB assay; assay type: functional; details: HCT-15, 120 h; method in brief: as §2
DU-145 [19] = assay: Metabolic stability in human DU145 cells assessed as sodium ((2R,3S,4R,5R)-5-(4-amino-7H-pyrrolo[2,3-d]pyrimidin-7-yl)-3,4-dihydroxytetrahydrofuran-2-yl)methyl hydrogenphosphate-NMP formation per million of cells at 10 uM after 6 hrs by LC/MS/MS analysis; assay type: ADME, cell-based; details: du-145, 6 h; method in brief: as §3
DU-145 [20] = assay: Metabolic stability in human DU145 cells assessed as nucleoside formation per million of cells at 10 uM after 24 hrs by LC/MS/MS analysis; assay type: ADME, cell-based; details: du-145, 24 h; method in brief: as §3
DU-145 [21] = assay: Metabolic stability in human DU145 cells assessed as nucleoside formation per million of cells at 10 uM after 6 hrs by LC/MS/MS analysis; assay type: ADME, cell-based; details: du-145, 6 h; method in brief: as §3
DU-145 [22] = assay: Metabolic stability in human DU145 cells assessed as sodium ((2R,3S,4R,5R)-5-(4-amino-7H-pyrrolo[2,3-d]pyrimidin-7-yl)-3,4-dihydroxytetrahydrofuran-2-yl)methyl hydrogentriphosphate-NTP formation per million of cells at 10 uM after 6 hrs by LC/MS/MS analysis; assay type: ADME, cell-based; details: du-145, 6 h; method in brief: as §3
DU-145 [23] = assay: Metabolic stability in human DU145 cells assessed as sodium ((2R,3S,4R,5R)-5-(4-amino-7H-pyrrolo[2,3-d]pyrimidin-7-yl)-3,4-dihydroxytetrahydrofuran-2-yl)methyl hydrogenphosphate-NMP formation per million of cells at 10 uM after 24 hrs by LC/MS/MS analysis; assay type: ADME, cell-based; details: du-145, 24 h; method in brief: as §3

Adenosine kinase, sequence (P55263 whole entry): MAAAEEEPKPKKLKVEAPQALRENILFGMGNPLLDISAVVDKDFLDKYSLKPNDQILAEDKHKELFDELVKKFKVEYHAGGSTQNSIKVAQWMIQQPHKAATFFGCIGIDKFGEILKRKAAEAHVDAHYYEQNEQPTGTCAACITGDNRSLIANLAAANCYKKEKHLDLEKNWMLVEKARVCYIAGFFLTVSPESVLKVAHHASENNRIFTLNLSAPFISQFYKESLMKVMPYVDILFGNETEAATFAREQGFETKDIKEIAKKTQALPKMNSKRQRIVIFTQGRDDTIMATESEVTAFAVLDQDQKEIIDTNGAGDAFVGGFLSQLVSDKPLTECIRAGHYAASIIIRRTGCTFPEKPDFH

IC50 [1]: > 400 µM
Structure (SMILES): Nc1ncnc2c1c(-c1ccoc1)cn2[C@@H]1O[C@H](COP(=O)(O)OP(=O)(O)OP(=O)(O)O)[C@@H](O)[C@H]1O

IC50 (Adenosine kinase): 0.05 µM | GI50 (A549): 0.192 µM | GI50 (BT-549 [6]): 0.05 µM | GI50 (NCI-H23): 0.144 µM | GI50 (PC-3 [11]): 0.014 µM | GI50 (HCT-116 [12]): 0.97 µM
Structure (SMILES): Nc1ncnc2c1c(-c1cn[nH]c1)cn2[C@@H]1O[C@H](CO)[C@@H](O)[C@H]1O
IC50 [2]: 7.74 µM | IC50 [3]: 0.093 µM | IC50 [4]: > 10 µM | IC50 (SK-MEL-2): > 10 µM | IC50 (EL4): > 10 µM | IC50 (LNCaP): 9.55 µM | IC50 (HL-60): > 25 µM | IC50 (MCF7): > 10 µM | IC50 (K562 [5]): 9.83 µM | IC50 (PC-3 [7]): > 10 µM | IC50 (SK-OV-3): > 10 µM | IC50 (K562 [8]): 0.092 µM | IC50 (HeLa): 0.185 µM | IC50 (HT-29): 0.136 µM | IC50 (MDA-MB-231): > 10 µM | IC50 [9]: 0.22 µM | IC50 (BT-549 [10]): 0.108 µM | IC50 (CCRF-CEM): 0.56 µM | IC50 [13]: 0.104 µM | IC50 (L1210): 0.258 µM | IC50 [14]: > 10 µM | IC50 (MAT-Ly-Lu): > 10 µM | IC50 (CT26): 0.396 µM | GI50 [15]: 0.012 µM | IC50 (HCT-116 [16]): > 10 µM | GI50 (MT4): 0.11 µM | IC50 (BV-173): 9.78 µM | IC50 (BJ): > 10 µM | IC50 (HPAC): 0.141 µM | IC50 (C6): 0.538 µM | IC50 (SK-N-AS): > 10 µM

IC50 (Adenosine kinase): > 5 µM | Stability (DU-145 [17]): 0.27 pmol | GI50 (DU-145 [18]): > 20 µM | GI50 (HCT-15): > 20 µM | GI50 (A549): > 20 µM | GI50 (BT-549 [6]): > 20 µM | GI50 (NCI-H23): > 20 µM | Stability (DU-145 [19]): 6.23 pmol | GI50 (PC-3 [11]): > 20 µM | Stability (DU-145 [20]): 68.8 pmol | GI50 (HCT-116 [12]): > 20 µM | Stability (DU-145 [21]): 32.91 pmol | Stability (DU-145 [22]): 0.13 pmol | Stability (DU-145 [23]): 6.68 pmol
Structure (SMILES): Nc1ncnc2c1c(-c1ccccc1)cn2[C@@H]1O[C@H](CO)[C@@H](O)[C@H]1O
IC50 (HL-60): > 10 µM | IC50 [9]: > 10 µM | IC50 (CCRF-CEM): > 10 µM | GI50 [15]: > 20 µM | GI50 (MT4): > 20 µM

Structure (SMILES): Nc1nc(Cl)nc2c1ncn2[C@H]1C[C@H](O)[C@@H](CO)O1 [CLADRIBINE]
IC50 [2]: 0.165 µM | IC50 [3]: 0.285 µM | IC50 [4]: > 10 µM | IC50 (SK-MEL-2): > 10 µM | IC50 (EL4): 0.848 µM | IC50 (LNCaP): > 10 µM | IC50 (MCF7): 2.35 µM | IC50 (K562 [5]): 7.69 µM | IC50 (PC-3 [7]): 8.28 µM | IC50 (SK-OV-3): > 10 µM | IC50 (K562 [8]): 0.17 µM | IC50 (HeLa): > 10 µM | IC50 (HT-29): 9.44 µM | IC50 (MDA-MB-231): > 10 µM | IC50 (BT-549 [10]): 0.123 µM | IC50 [13]: 0.352 µM | IC50 (L1210): 0.393 µM | IC50 [14]: > 10 µM | IC50 (CT26): 0.131 µM | IC50 (HCT-116 [16]): 9.43 µM | IC50 (BV-173): 0.0008 µM | IC50 (BJ): > 10 µM | IC50 (HPAC): 9.32 µM | IC50 (C6): 9.07 µM | IC50 (SK-N-AS): > 10 µM
